Measured values: ChEMBL document CHEMBL1127293, “Mobilization of iron by chiral and achiral anionic 3-hydroxypyrid-4-ones” (1994)

Legend:
Rattus norvegicus [1] = assay: Biliary excretion of iron was measured after giving intravenous dose of 0.2 mmol/kg during treatment period in rat; assay type: functional
Outline: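 Female Sprague-Dawley rats, previously untreated, served as their own controls. Biliary iron collected 0.5 h for control, then 2 h after tail-vein injection (warm-water tail passage beforehand) under anesthesia; animals recovered between periods and were kept in metabolic cages with free tap water. Iron measured by atomic absorption at 248.3 nm; rate as μg Fe/h.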

Rattus norvegicus [2] = assay: Urinary iron excretion was measured after giving oral dose of 1 mmol/kg during treatment period in rat; assay type: functional, Urine
Outline: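 Female Sprague-Dawley rats as own controls; under ether anesthesia at about 6 p.m., gavage of 1 mL Millipore water (control period) or chelator solution, 1 mL per 200 g rat. Urine collected 15 h overnight in metabolic cages separating feces, tap water ad libitum. Iron by atomic absorption at 248.3 nm; significance p ≤ 0.05.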

Compound | biliary iron excretion (Rattus norvegicus [1]) | urinary iron excretion (Rattus norvegicus [2]) | Treatment period (Rattus norvegicus [1]) | Treatment period (Rattus norvegicus [2])
CSCCC(C(=O)O)n1ccc(=O)c(O)c1C (stereo not given) | 12700 µg/h | 1740 µg/15 h |  | 
Cc1c(O)c(=O)ccn1Cc1ccc(C(=O)O)cc1 | 13700 µg/h | 1550 µg/15 h |  | 
Cc1c(O)c(=O)ccn1-c1ccc(C(=O)O)cc1 | 9390 µg/h | 1110 µg/15 h |  | 
Cc1c(O)c(=O)ccn1C(CC(C)C)C(=O)O (stereo not given) | 11600 µg/h | 8550 µg/15 h |  | 
Cc1c(O)c(=O)ccn1C(CCC(=O)O)C(=O)O (stereo not given) | 1150 µg/h | 170 µg/15 h |  | 
Cc1c(O)c(=O)ccn1[C@@H](C)C(=O)O |  |  | 6240 | 3840
Cc1c(O)c(=O)ccn1C [DEFERIPRONE] | 4810 µg/h | 17300 µg/15 h |  | 
Cc1c(O)c(=O)ccn1C(CO)C(=O)O (stereo not given) | 4180 µg/h | 1790 µg/15 h |  | 
Cc1c(O)c(=O)ccn1C(Cc1ccccc1)C(=O)O (stereo not given) | 8300 µg/h | 1280 µg/15 h |  | 
Cc1c(O)c(=O)ccn1[C@H](C)C(=O)O |  |  | 4580 | 4010
